Key:
[1] = biological target: T1, Fatty-acid amide hydrolase 1 (Rattus norvegicus) (UniProt P97612); assay: Inhibition of FAAH in rat brain homogenates at 10 uM; type: tissue-based
T1 sequence (whole entry): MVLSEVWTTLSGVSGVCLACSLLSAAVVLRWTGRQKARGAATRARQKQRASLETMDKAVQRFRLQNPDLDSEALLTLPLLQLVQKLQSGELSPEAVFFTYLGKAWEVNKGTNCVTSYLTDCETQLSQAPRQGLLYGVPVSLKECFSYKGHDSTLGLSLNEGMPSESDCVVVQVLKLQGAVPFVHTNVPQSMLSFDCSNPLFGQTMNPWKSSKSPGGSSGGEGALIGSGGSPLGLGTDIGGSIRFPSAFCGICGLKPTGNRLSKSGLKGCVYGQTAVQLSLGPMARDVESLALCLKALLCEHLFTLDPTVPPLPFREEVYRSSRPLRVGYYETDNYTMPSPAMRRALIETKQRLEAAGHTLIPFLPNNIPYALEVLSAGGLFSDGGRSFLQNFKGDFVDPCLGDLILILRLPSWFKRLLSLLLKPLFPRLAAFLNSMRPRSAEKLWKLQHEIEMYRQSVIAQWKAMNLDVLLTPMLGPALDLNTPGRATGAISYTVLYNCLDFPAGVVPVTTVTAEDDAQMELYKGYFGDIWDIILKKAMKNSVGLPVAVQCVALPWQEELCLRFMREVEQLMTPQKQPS
Summary of the method: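 FAAH activity in adult rat brain membranes, prepared by homogenization in HEPES pH 7.0 and repeated centrifugation at 36 000 g. Compound at 10 µM incubated with [3H]-anandamide (2 µM final) in Tris-HCl pH 7.6, EDTA, 0.1% BSA for 10 min at 37 °C. Stopped on ice with chloroform/methanol; radioactivity in the aqueous methanol phase counted. Blanks without homogenate.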

Cannabinoid receptor 1 [2] = biological target: T2, Cannabinoid receptor 1 (Homo sapiens, UniProt P21554)
T2 sequence (P21554 whole entry): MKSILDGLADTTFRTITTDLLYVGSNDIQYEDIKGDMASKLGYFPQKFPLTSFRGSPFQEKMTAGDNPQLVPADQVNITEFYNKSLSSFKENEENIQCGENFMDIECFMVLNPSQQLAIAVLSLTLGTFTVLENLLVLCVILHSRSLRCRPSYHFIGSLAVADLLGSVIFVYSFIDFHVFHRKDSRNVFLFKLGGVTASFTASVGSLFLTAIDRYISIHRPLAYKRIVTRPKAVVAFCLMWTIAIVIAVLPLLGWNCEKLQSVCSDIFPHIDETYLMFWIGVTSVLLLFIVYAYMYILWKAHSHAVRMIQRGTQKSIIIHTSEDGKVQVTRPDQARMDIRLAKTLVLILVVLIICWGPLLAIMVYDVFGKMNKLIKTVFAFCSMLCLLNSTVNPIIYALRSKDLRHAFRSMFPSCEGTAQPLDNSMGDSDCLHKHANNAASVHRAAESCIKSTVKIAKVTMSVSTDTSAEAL

Cannabinoid receptor 1 [3] = biological target: T2, Cannabinoid receptor 1; assay: Displacement of [3H]SR141716A from human CB1 receptor expressed in CHO cells at 10 uM; type: cell-based
Summary of the method: (§1)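 Radioligand competition on membranes from CHO cells stably transfected with human CB1 or CB2. Radioligands at 1 nM: [3H]-SR141716A for hCB1, [3H]-CP-55,940 for hCB2. Compound screened at 10 µM. 40 µg membrane protein; Tris-HCl pH 7.4 buffer with MgCl2, EDTA, 0.5% BSA; 1 h at 30 °C. Filtered on PEI-treated GF/B filters and counted. Nonspecific binding with 10 µM HU-210. Result given as % displacement.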

[4] = biological target: Cannabinoid receptor 2 (Homo sapiens) (UniProt P34972); assay: Displacement of [3H]CP-55940 from human CB2 receptor expressed in CHO cells at 10 uM; type: cell-based; summary of the method: as §1
Cannabinoid receptor 2 (Homo sapiens), sequence (P34972 whole entry): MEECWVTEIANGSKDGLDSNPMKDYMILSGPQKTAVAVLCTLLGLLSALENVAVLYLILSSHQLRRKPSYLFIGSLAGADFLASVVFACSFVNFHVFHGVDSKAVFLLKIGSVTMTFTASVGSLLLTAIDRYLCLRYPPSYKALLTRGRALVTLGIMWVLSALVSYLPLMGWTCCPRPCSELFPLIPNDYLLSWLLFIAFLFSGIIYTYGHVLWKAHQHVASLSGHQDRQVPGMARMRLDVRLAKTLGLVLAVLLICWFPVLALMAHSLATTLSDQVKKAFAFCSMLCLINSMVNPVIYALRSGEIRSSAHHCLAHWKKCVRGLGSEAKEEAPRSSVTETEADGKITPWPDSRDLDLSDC

Cannabinoid receptor 1 [5] = biological target: T2, Cannabinoid receptor 1; assay: Potency at human CB1 receptor in a [35S]GTP-gamma-S functional assay
[6] = biological target: Cannabinoid receptor 1 (Rattus norvegicus) (UniProt P20272); assay: Potency at rat CB1 receptor in a [35S]GTPgammaS functional assay at 10 uM; settings: filed as antagonist
Cannabinoid receptor 1 (Rattus norvegicus), sequence (P20272 whole entry): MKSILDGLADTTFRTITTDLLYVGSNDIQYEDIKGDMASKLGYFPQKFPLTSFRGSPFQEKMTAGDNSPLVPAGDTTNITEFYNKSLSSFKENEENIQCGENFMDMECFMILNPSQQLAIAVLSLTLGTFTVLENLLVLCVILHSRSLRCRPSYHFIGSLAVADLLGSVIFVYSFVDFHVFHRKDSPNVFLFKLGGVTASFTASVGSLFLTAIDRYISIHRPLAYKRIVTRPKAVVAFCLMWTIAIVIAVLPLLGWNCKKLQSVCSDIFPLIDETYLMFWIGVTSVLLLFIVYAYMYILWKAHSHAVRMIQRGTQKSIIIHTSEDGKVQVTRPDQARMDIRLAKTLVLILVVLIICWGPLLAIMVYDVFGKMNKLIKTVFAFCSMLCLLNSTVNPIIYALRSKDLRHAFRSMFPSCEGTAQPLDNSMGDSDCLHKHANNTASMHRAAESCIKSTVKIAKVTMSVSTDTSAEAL
Summary of the method: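 [35S]-GTPγS binding in rat cerebellum homogenate, 40 µg protein. Buffer: Tris-HCl pH 7.4 with 100 mM NaCl, 0.1% BSA and 20 µM GDP. Compound at 10 µM; 0.05 nM [35S]-GTPγS final; 1 h at 30 °C. Filtered on GF/B and counted. Nonspecific binding with 100 µM Gpp(NH)p. Mean ± SEM of at least three experiments in duplicate.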

Cannabinoid receptor 1 [7] = biological target: Cannabinoid receptor 1 (Rattus norvegicus, UniProt P20272); assay: Displacement of [3H]SR141716A from CB1 receptor in rat cerebellum; type: tissue-based
Cannabinoid receptor 1 (Rattus norvegicus, UniProt P20272), sequence (P20272 whole entry): as above
Summary of the method: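 40 µg protein; Tris-HCl pH 7.4 buffer with 0.5% BSA; 1 h at 30 °C. Compound at varying concentrations; nonspecific binding with 10 µM HU-210. IC50 by nonlinear regression, converted to Ki by Cheng-Prusoff. Mean ± SEM of at least four experiments in duplicate.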

Row | SMILES | inhibition [1] [%] | Ki (Cannabinoid receptor 1 [2]) [µM] | Activity (Cannabinoid receptor 1 [3]) [%] | Activity [4] [%] | EC50 (Cannabinoid receptor 1 [5]) [µM] | Activity [6] | Ki (Cannabinoid receptor 1 [7]) [µM]
1 | O=C1C(c2ccccc2)N(c2ccc(Cl)c(Cl)c2)C(=S)N1c1ccc(Cl)c(Cl)c1 (stereo not given) | 22.9 | 2 | 78.7 | < 10 |  |  | 
2 | O=C1NC(=O)N(c2ccc(I)cc2)C1c1ccccc1 (stereo not given) |  |  | < 20 | < 10 |  |  | 
3 | O=C1C(c2ccccc2)N(c2ccccc2)C(=S)N1c1ccccc1 (stereo not given) | 11.8 | > 8 | 61.7 | < 10 |  |  | 
4 | O=C1NC(=O)N(c2ccc(Br)cc2)C1c1ccccc1 (stereo not given) |  |  | 25.2 | < 10 |  |  | 
5 | O=C1C(c2ccccc2)N(c2cccc(Cl)c2)C(=O)N1c1cccc(Cl)c1 (stereo not given) | < 10 | 2.11 | 76 | 32.1 | 0.936 |  | 
6 | O=C1C(c2ccccc2)N(c2ccccc2)C(=O)N1c1ccccc1 (stereo not given) | < 10 | 6.3 | 57.1 | < 10 |  |  | 
7 | O=C1C(c2ccccc2)N(c2ccc(Cl)cc2)C(=S)N1c1ccc(Cl)cc1 (stereo not given) | 11.4 | 2.16 | 93.7 | < 10 | 2.1 |  | 
8 | O=C1C(c2ccccc2)N(c2ccc(Br)cc2)C(=O)N1c1ccc(Br)cc1 (stereo not given) | < 10 | 0.243 | 102 | 35.6 | 0.195 | Antagonist | 0.311
9 | O=C1C(c2ccc(Br)cc2)N(c2ccccc2)C(=S)N1c1ccccc1 (stereo not given) | 19.1 | 6.31 | 85.1 | < 10 |  |  | 
10 | O=C1NC(=O)N(c2ccc(Cl)cc2)C1c1ccccc1 (stereo not given) |  |  | < 15 | < 10 |  |  | 
11 | O=C1C(c2ccccc2)N(c2ccc(O)cc2)C(=S)N1c1ccc(O)cc1 (stereo not given) | 31.5 |  | < 20 | < 10 |  |  | 
12 | O=C1C(c2ccccc2)N(c2ccc(Cl)cc2)C(=O)N1c1ccc(Cl)cc1 (stereo not given) | < 10 | 0.353 | 101 | 21.6 | 0.309 | Antagonist | 0.247
13 | CCCCCCC(C)(C)c1cc(O)c2c(c1)OC(C)(C)[C@@H]1CC=C(CO)C[C@@H]21 |  | 0.0186 |  |  | 0.0006 |  | 0.00275
14 | O=C1C(c2ccc(Cl)cc2)N(c2cccc(Cl)c2)C(=O)N1c1cccc(Cl)c1 (stereo not given) | < 10 | 3.31 | 67.4 | 24.8 |  |  | 
15 | O=C1C(c2ccc(Br)cc2)N(c2ccccc2)C(=O)N1c1ccccc1 (stereo not given) | 14.5 | 4.03 | 75.4 | < 15 |  |  | 
16 | O=C1C(c2ccc(Br)cc2)N(c2ccc(Cl)cc2)C(=O)N1c1ccc(Cl)cc1 (stereo not given) | 15.4 | 0.905 | 79.1 | < 20 | 1.23 | Antagonist | 1.74
17 | O=C1C(c2ccccc2)N(c2cccc(I)c2)C(=S)N1c1cccc(I)c1 (stereo not given) | 17.4 | 0.692 | 81.2 | < 15 | 0.461 |  | 

Row | SMILES | inhibition [1] [%] | Ki (Cannabinoid receptor 1 [2]) [µM] | Activity (Cannabinoid receptor 1 [3]) [%] | Activity [4] [%] | EC50 (Cannabinoid receptor 1 [5]) [µM] | Activity [6] | Ki (Cannabinoid receptor 1 [7]) [µM]
18 | COc1ccc(N2C(=O)NC(=O)C2c2ccccc2)cc1 (stereo not given) |  |  | < 10 | < 10 |  |  | 
19 | COc1ccc(N2C(=O)C(c3ccccc3)N(c3ccc(OC)cc3)C2=O)cc1 (stereo not given) | < 10 | 6.46 | 57.8 | 31.4 |  |  | 
20 | O=C(c1ccccc1)N1C(=O)C(c2ccccc2)N(c2ccccc2)C1=O (stereo not given) |  |  | < 10 | < 10 |  |  | 
21 | COc1ccc(N2C(=O)C(c3ccccc3)N(c3ccc(OC)cc3)C2=S)cc1 (stereo not given) | < 10 | 7.03 | 65.6 | < 20 |  |  | 
22 | O=C1C(c2ccc(Cl)cc2)N(c2ccccc2)C(=O)N1c1ccccc1 (stereo not given) | 13.7 | 6.66 | 60.2 | < 15 |  |  | 
23 | O=C1NC(=O)N(c2ccc(Br)cc2)C1c1ccc(Br)cc1 (stereo not given) |  |  | < 15 | < 10 |  |  | 
24 | O=C1NC(=S)N(c2ccccc2)C1c1ccccc1 (stereo not given) |  |  | < 10 | < 10 |  |  | 
25 | O=C1C(c2ccccc2)N(C2CCCCC2)C(=O)N1C1CCCCC1 (stereo not given) |  |  | 25 |  |  |  | 
26 | O=C1NC(=O)N(c2ccccc2)C1c1ccc(Br)cc1 (stereo not given) |  |  | < 15 | < 10 |  |  | 
27 | O=C1NC(=O)N(c2ccccc2)C1c1ccccc1 (stereo not given) |  |  | < 10 | < 10 |  |  | 
28 | CCCCCC(=O)N1C(=O)C(c2ccccc2)N(c2ccccc2)C1=O (stereo not given) |  |  | < 10 | < 10 |  |  | 
29 | CCCCCN1C(=O)C(c2ccccc2)N(c2ccccc2)C1=O (stereo not given) |  |  | 41.1 | < 10 |  |  | 
30 | CCCCCCCN1C(=O)C(c2ccccc2)N(c2ccccc2)C1=O (stereo not given) |  |  |  | < 10 |  |  | 
31 | O=C1C(c2ccccc2)N(c2ccc(Br)cc2)C(=S)N1c1ccc(Br)cc1 (stereo not given) | < 10 | 1.45 | 100 | < 15 | 1.62 |  | 
32 | O=C1C(c2ccc(Cl)cc2)N(c2ccc(Cl)cc2)C(=O)N1c1ccc(Cl)cc1 (stereo not given) | < 10 | 1.88 | 71.6 | 28.1 | 1.11 | Antagonist | 2.62
33 | Cc1ccc(N2C(=O)C(c3ccccc3)N(c3ccc(C)cc3)C2=S)cc1 (stereo not given) | < 10 | 4.97 | 80.1 | < 20 |  |  | 
34 | O=C1NC(=O)N(c2ccc(Cl)cc2)C1c1ccc(Br)cc1 (stereo not given) |  |  | < 15 | < 10 |  |  | 

— ChEMBL document CHEMBL1148623, “Synthesis and activity of 1,3,5-triphenylimidazolidine-2,4-diones and 1,3,5-triphenyl-2-thioxoimidazolidin-4-ones: characterization of new CB1 cannabinoid receptor inverse agonists/antagonists” (J Med Chem, 2006)
